ChEMBL document CHEMBL1148289, “Computer-aided design, synthesis, and anti-HIV-1 activity in vitro of 2-alkylamino-6-[1-(2,6-difluorophenyl)alkyl]-3,4-dihydro-5-alkylpyrimidin-4(3H)-ones as novel potent non-nucleoside reverse transcriptase inhibitors, also active against the Y181C variant” (J Med Chem, 2004)

Tests used:
[1] = Ratio of wild type IIIB to that of Y181C HIV-1 induced cytopathogenicity; assay type: functional
[2] = target: Human immunodeficiency virus type 1 reverse transcriptase (Human immunodeficiency virus 1, UniProt Q72547); assay: Inhibitory concentration required to inhibit the HIV-1 reverse transcriptase activity
In short: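 Purified recombinant HIV-1 RT, RNA-dependent polymerase activity. Template/primer poly(rC)-oligo(dG)12–18 at 0.5 OD260 unit/mL, with [3H]dGTP. Incubated 30 min at 37 °C, then acid-insoluble radioactivity counted on glass fiber filters. IC50 is the dose halving activity. Mean of at least two experiments.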

MT4 [3] = assay: Cytotoxic concentration required to reduce the viability of mock-infected MT-4 cells; assay type: functional; conditions: Homo sapiens
In short: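 Mock-infected MT-4 cells, 1 × 10^4 per well, were exposed to graded compound concentrations in parallel with the antiviral assay. Compounds came from 200 mM DMSO stocks diluted into medium. After 4 days at 37 °C, viability was measured by MTT. The value is the dose reducing viability by 50%, as a mean of at least two experiments.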

MT4 [4] = assay: Effective dose required to achieve protection of MT-4 cells from HIV-1 induced cytopathogenicity; assay type: functional, cell-based; conditions: Homo sapiens
In short: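 MT-4 cells (RPMI 1640, 10% FCS, 37 °C, 5% CO2), 1 × 10^4 per well, were infected with 100 CCID50 of HIV-1 IIIB in the presence of graded compound concentrations. Compounds came from 200 mM DMSO stocks diluted into medium. After 4 days at 37 °C, viable cells were counted by MTT. The value is the dose giving 50% protection, as a mean of at least two experiments.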

[5] = Ratio of CC50 to that EC50 in mock infected cells; assay type: functional
In short: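 Selectivity index is the ratio of CC50 (mock-infected MT-4 viability, MTT, 4 days) to EC50 (protection of HIV-1 IIIB-infected MT-4 cells, MTT, 4 days), both from parallel assays.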

MT4 [6] = assay: Effective dose required to achieve protection of MT-4 cells from Y181C HIV-1 induced cytopathogenicity; assay type: functional, cell-based; conditions: Homo sapiens
In short: (§1)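 MT-4 cells (1 × 10^4/well) in RPMI 1640 with 10% FCS, infected with 100 CCID50 of HIV-1 (IIIB wild type or Y181C), compounds from DMSO stock diluted in medium at various concentrations. After 4 days at 37 °C, viable cells counted by MTT. EC50 is the dose giving 50% protection from virus cytopathicity. Mean of at least two experiments.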

MT4 [7] = assay: Effective dose required to achieve protection of MT-4 cells from wild type IIIB HIV-1 induced cytopathogenicity; assay type: functional, cell-based; conditions: Homo sapiens; in short: as §1

SMILES: O=C1Nc2ccc(Cl)cc2[C@@](C#CC2CC2)(C(F)(F)F)O1
- Ratio [1]: 6

SMILES: Cc1c(Cc2c(F)cccc2F)nc(NC2CCCC2)[nH]c1=O
- IC50 [2]: 30 nM
- CC50 (MT4 [3]): > 200000 nM
- EC50 (MT4 [4]): 20 nM
- Selectivity index [5]: >10000

SMILES: Cc1c(C(C)c2c(F)cccc2F)nc(NC2CCCC2)[nH]c1=O (stereo not drawn)
- EC50 (MT4 [6]): 160 nM
- IC50 [2]: 35 nM
- CC50 (MT4 [3]): 90000 nM
- EC50 (MT4 [4]): 20 nM
- Ratio [1]: 5.3
- EC50 (MT4 [7]): 30 nM
- Selectivity index [5]: 4500

SMILES: Cc1c(C(C)c2c(F)cccc2F)nc(SC2CCCC2)[nH]c1=O (stereo not drawn)
- EC50 (MT4 [6]): 200 nM
- CC50 (MT4 [3]): > 200000 nM
- EC50 (MT4 [4]): 6 nM
- Ratio [1]: 13
- EC50 (MT4 [7]): 15 nM
- Selectivity index [5]: >33333

SMILES: CC(c1cc(=O)[nH]c(NC2CCCC2)n1)c1c(F)cccc1F (stereo not drawn)
- IC50 [2]: 40 nM
- CC50 (MT4 [3]): 76000 nM
- EC50 (MT4 [4]): 30 nM
- Selectivity index [5]: 3500

SMILES: CCOCn1c(Cc2ccccc2)c(C(C)C)c(=O)[nH]c1=O [EMIVIRINE]
- CC50 (MT4 [3]): 200000 nM
- Selectivity index [5]: 6666

SMILES: O=c1cc(Cc2c(F)cccc2F)nc(NC2CCCC2)[nH]1
- IC50 [2]: 70 nM
- CC50 (MT4 [3]): > 200000 nM
- EC50 (MT4 [4]): 90 nM
- Selectivity index [5]: >2222

SMILES: Cc1ccnc2c1NC(=O)c1cccnc1N2C1CC1 [NEVIRAPINE]
- EC50 (MT4 [6]): > 30000 nM
- Ratio [1]: > 81

SMILES: CC(c1cc(=O)[nH]c(SC2CCCC2)n1)c1c(F)cccc1F (stereo not drawn)
- IC50 [2]: 30 nM
- CC50 (MT4 [3]): > 200000 nM
- EC50 (MT4 [4]): 30 nM
- Selectivity index [5]: >6666

SMILES: O=c1cc(Cc2c(F)cccc2F)nc(SC2CCCC2)[nH]1
- CC50 (MT4 [3]): > 200000 nM
- Selectivity index [5]: >2500

SMILES: Cc1c(Cc2c(F)cccc2F)nc(SC2CCCC2)[nH]c1=O
- CC50 (MT4 [3]): > 200000 nM
- Selectivity index [5]: > 2500
